Screening data deposited in PubChem BioAssay by several laboratories.
An excerpt weighted towards active compounds, which were near 27% of everything screened.
HIV Rev-RRE inh – HIV-1 Rev-RRE binding inhibitors, primary screen, biochemical, FRET, protein-RNA interaction; P05866; Rev peptide-RRE RNA binding; inhibition, % at 8 µM; hit rate 0.79% among 97,000; AID 704, 2007;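 active means inhibition above the screen-wide mean plus 3 SD, cut at about 35% in these data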;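 further: 0% = median DMSO wells and 100% = median Neomycin B control wells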
Target sequence (P05866 whole entry, looked up): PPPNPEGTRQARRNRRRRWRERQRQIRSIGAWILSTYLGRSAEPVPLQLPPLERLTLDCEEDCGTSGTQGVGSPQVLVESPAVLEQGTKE
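Probe or stimulus: fluorescein-Rev peptide as binding partner; assay system: Cy5-tagged RRE RNA duplex with fluorescein-tagged Rev peptide; timing: 5 min compound–RNA preincubation, then 15 min with peptide, 25 °C; medium: HEPES pH 7.5 buffer with KCl, MgCl2, NaCl and EDTA; signal: fluorescein-to-Cy5 FRET, 480 nm excitation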
CYP2C19 act – human CYP2C19 activators, primary screen, biochemical, luminescence; recombinant CYP2C19, luciferin-H EGE luminescence; hits give high values; 0 = fully inhibited enzyme, 1 = untreated enzyme; activation factor at 5 µM; 96,000 tested, under 10 active; AID 1025, 2008;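 active means activation factor of at least 2 at 5 µM in the primary screen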;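 further: 0 = wells with 2.5 mM tranylcypromine and 1 = vehicle-only wells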
Target sequence (P33261 whole entry, looked up): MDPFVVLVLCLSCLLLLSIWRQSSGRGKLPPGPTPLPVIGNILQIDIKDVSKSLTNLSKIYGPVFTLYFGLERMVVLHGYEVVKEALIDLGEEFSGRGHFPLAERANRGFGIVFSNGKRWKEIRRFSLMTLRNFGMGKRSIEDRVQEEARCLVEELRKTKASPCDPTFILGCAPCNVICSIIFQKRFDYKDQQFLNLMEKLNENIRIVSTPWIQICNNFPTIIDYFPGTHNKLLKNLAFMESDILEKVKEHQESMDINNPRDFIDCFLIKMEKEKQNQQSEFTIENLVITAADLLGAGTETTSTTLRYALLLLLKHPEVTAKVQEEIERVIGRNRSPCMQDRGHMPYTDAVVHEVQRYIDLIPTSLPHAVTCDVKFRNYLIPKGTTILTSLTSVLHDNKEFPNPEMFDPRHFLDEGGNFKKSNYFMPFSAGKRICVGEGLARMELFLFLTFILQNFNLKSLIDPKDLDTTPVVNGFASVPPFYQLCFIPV
Cav32 inh – Cav3.2 calcium influx blockers – cell-based, Fluo-4 calcium fluorescence, FDSS, MLSMR library, primary screen | Cav3.2-expressing cells; hits give low values | B-score at 10 µM | hit rate 4% among 100,000;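 active means single-dose well whose peak fluorescence ratio is a statistical outlier from its plate by either plate-standardised score or position-corrected B-score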
CYP2C9 activ – human CYP2C9 activators, primary screen, biochemical, luminescence. Cytochrome P450 2C9 (Homo sapiens), P11712. recombinant CYP2C9, luciferin-H conversion; hits give high values; factor 1 = untreated enzyme, 0 = blocked. activation factor at 5 µM. hit rate 1.4% among 96,000. AID 1024, 2008;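 active means activation factor of 2 or more for CYP2C9 at a 5 µM dose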;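 further: 0 = sulfaphenazole-blocked wells and 1 = vehicle-only wells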
CYP2C9 inh – blockers of cytochrome P450 2C9 activity – biochemical, luminescence, ADME assay, primary screen; P11712; CYP2C9 Supersomes, luciferin-H conversion; inhibition, % at 5 µM; hit rate 20% among 96,000;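 active means blocking of liver enzyme CYP2C9 beyond about 50% at 5 µM, limit read from the data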
CYP2C19 inhib – blockers of cytochrome P450 2C19 activity – biochemical, luminescence, ADME assay, primary screen; AID 778, 2007; CYP2C19 Supersomes, luciferin-H EGE luminescence, 30 min; hit rate 21% among 96,000; P33261; inhibition, % at 5 µM;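 active means CYP2C19 inhibition above a set limit at 5 µM in the primary screen, cut at about 50% in these data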;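 further: plate controls were negative control wells for no effect and 2.5 mM tranylcypromine positive control for full effect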
An asterisk follows results filed as active; . = not tested or not shown.

SMILES	HIV Rev-RRE inh	CYP2C19 act	Cav32 inh	CYP2C9 activ	CYP2C9 inh	CYP2C19 inhib
CCOc1cc(/C=C2\N=C(SC)SC2=O)cc([N+](=O)[O-])c1OC(C)=O	6	1	.	0.3	71*	-2
COc1ccc(-c2cnc(OC(C)(C)C)nc2OC(C)(C)C)cc1OC	-4	0.9	-0.61	0.7	26	8
O=C(CN1CCN(S(=O)(=O)c2ccc(Br)cc2)CC1)Nc1ccc(F)cc1	10	0.7	.	1.4	-36	26
COc1ccc(Cl)cc1Nc1nc(N2CCCC2)nc(N2CCCC2)n1	.	1.1	.	1	1	-12
COCc1cc(C)c2c(N)c(C#N)sc2n1	12	0.7	.	1.4	-36	29
CCOC(=O)c1[nH]c(C)c(C(=O)NC2CCCCCC2)c1C	8	.	-0.97	.	.	.
COc1ccc(Cc2nnc(NC(=O)Cn3cnc4c3c(=O)n(C)c(=O)n4C)s2)cc1	2	.	-0.0074	.	.	.
O=C(c1cccc(C(=O)N2CCN(c3ccccc3F)CC2)c1)N1CCN(c2ccccc2F)CC1	.	0.2	-2.4	0.3	67*	82*
Cc1cccc(NC(=S)NC(=O)C(c2ccccc2)c2ccccc2)n1	3	.	-0.033	.	.	.
Oc1ccc(CN2CCc3ccccc3C2)c2cccnc12	-10	1	-1.2	1.3	-30	0
Cc1cccc(C)c1NC(=O)Cn1c(CN2CCCCC2)nc2ccccc2c1=O	0	.	-0.9	.	.	.
CCC(C)N1CC(O)=C(c2nc3ccccc3[nH]2)C1=N (configuration not stated)	4	0.2	0.19	0.6	38	84*
CC(C)(C)OC(=O)NCCc1nnc(SCC(N)=O)o1	8	1.1	0.34	1.1	-12	-13
COc1ccc(CCNC(=O)CCN2C(=O)COc3ccc(C)cc32)cc1OC	0	0.7	0.18	0.8	20	31
CCn1c(C)[n+](CCOCC[n+]2c(C)n(CC)c3cc(Cl)c(Cl)cc32)c2cc(Cl)c(Cl)cc21	-12	1.1	1.7	1.1	-8	-12
CCN(CC)C(=O)CSc1nnc(-c2ccccc2)n1N	3	1	0.49	0.9	5	2
O=C(c1ccc(S(=O)(=O)N2CCCC2)cc1)N1CCN(Cc2ccc3c(c2)OCO3)CC1	6	0.5	3.9*	0.4	63*	47
CCS(=O)(=O)N1CCN(c2ccc([N+](=O)[O-])c(NCc3ccccc3)c2)CC1	4	0.9	0.35	0.8	21	7
COC(=O)c1cc(OC)c(OC)cc1NC(=O)c1ccc(OC)cc1	-1	1	-0.72	1.1	-12	-1
CCC(=O)Oc1c(S(=O)(=O)c2ccc(C)cc2)c(C)nn1C(C)(C)C	-1	0.3	-0.66	0.5	52*	69*
CCCC/C=C/C(NC(=O)c1ccc(-c2ccccc2)cc1)c1ccccc1 (configuration not stated)	.	.	-0.46	.	.	.
Cc1ccc(CNC(=O)c2ccc(CN3CCOCC3)cc2)cc1	1	1.1	1.5	1	1	-15
COc1cc(C(=O)NCCC2=CCCCC2)cc(OC)c1OC	.	0.2	0.9	0.7	32	75*
O=C(c1cc2sccc2n1Cc1ccccc1)N1CCN(c2nc3ccccc3s2)CC1	1	0.8	-7.1*	0.5	53*	25
O=C(CSc1ncccn1)NCc1ccccc1Cl	6	0.3	0.045	1.2	-23	75*
SMILES	HIV Rev-RRE inh	CYP2C19 act	Cav32 inh	CYP2C9 activ	CYP2C9 inh	CYP2C19 inhib
Cc1ccc(C2C(C#N)=C(N)Oc3n[nH]c(C)c32)cc1 (configuration not stated)	8	0.7	-0.86	0.9	9	27
O=C(CS(=O)CC(=O)Nc1cccc2c1CCCC2)Nc1ccc(F)cc1 (configuration not stated)	6	0.9	-2.5	0.8	21	7
CC1(C)CC(=O)C2=C(C1)Nc1cc3c(cc1C2c1ccc2c(c1)OCO2)OCO3 (configuration not stated)	-1	0.5	-2	0.2	76*	48
CSCCC1NC2(C(=O)Nc3c(C)cc(Cl)cc32)[C@@H]2C(=O)N(C3CCCC3)C(=O)[C@H]12 (some centres not stated)	-4	0.5	-1.2	0.4	60*	50
Cn1c(-c2ccc(Cl)cc2)ccc(C#N)c1=O	8	1	-0.14	0.9	10	-4
CCn1c(SCC(=O)Nc2cccc(NC(=O)c3cccs3)c2)nnc1-c1ccncc1	3	0.7	0.0076	0.3	72*	31
O=C(c1ccco1)N1CCC(c2nc(-c3ccccc3Cl)no2)CC1	1	0.5	-0.49	0.4	57*	50
N#Cc1c(NC(=O)Cn2cnc3ccccc3c2=O)oc(-c2ccccc2)c1-c1ccccc1	0	0.7	-10*	0.2	83*	34
C/C(CC(=O)Nc1cc(Cl)ccc1Cl)=N\NC(N)=S	-4	0.8	-0.025	0.9	9	18
O=C(CSCc1ccc(F)cc1)NCc1ccco1	3	0.3	-0.61	0.6	40	70*
Cc1nn(Cc2ccc(Cl)cc2)c(=O)n1N(C)c1ncc(C(F)(F)F)cc1Cl	9	0.3	-2.6	0.5	50	73*
Clc1ccccc1CSc1nnc(-c2ccncc2)o1	0	0.1	-0.0056	0.1	90*	95*
Cc1ccc(-c2csc(=S)n2CC(=O)OCC(=O)NCc2ccco2)cc1	0	0.7	-1.4	0.4	56*	28
COc1ccc(-c2noc(-c3ccccc3-c3ccccc3)n2)cc1OC	1	0.6	.	0.3	67*	36
Cc1ccc(CS(=O)(=O)Cc2ccc(C(=O)NCc3ccccn3)o2)cc1	1	0.9	0.38	1	3	12
O=C(Cn1nnc2c(cnn2-c2ccc(F)cc2)c1=O)c1ccccc1F	2	1.2	0.032	1.3	-28	-22
O=C(Nc1ccc(N2CCN(C(=O)c3ccccc3)CC2)c(Cl)c1)c1ccc(Br)o1	9	0.6	-0.86	0.5	51*	37
CCOC(=O)NCc1ccc(S(=O)(=O)Nc2c(C)cccc2C)cc1	6	0.3	-0.33	0.7	29	75*
CC(NC(=O)Cn1nc(-c2ccccc2)c2ccccc2c1=O)c1ccccc1 (configuration not stated)	3	0.1	-2	0.8	25	89*
Cc1c(-c2ccccc2)nc(N)c(C#N)c1-c1ccco1	6	0.3	-0.15	0.5	45	69*
Cc1cc(C(=O)CSc2nnc(N)s2)c(C)n1CCc1ccc(Cl)cc1	3	0.1	-4.9*	0.2	79*	89*
